Experimental findings from ChEMBL document CHEMBL4304739, “Discovery of 3-(Indol-5-yl)-indazole Derivatives as Novel Myeloid Differentiation Protein 2/Toll-like Receptor 4 Antagonists for Treatment of Acute Lung Injury” (J Med Chem, 2019) are described below.

In assay [1] the target is Mitogen-activated protein kinase 10 (Homo sapiens) (UniProt P53779). Kind of assay: Inhibition of wild-type human partial length JNK3 (V28 to Q422 residues) expressed in mammalian expression system at 1 uM by Kinomescan method. Put shortly: (§1)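 Binding-competition screen on the KINOMEscan platform, run by the provider, with the test compound at 1 μM. Readout is percent of control: (test signal − positive control signal)/(negative control signal − positive control signal) × 100. The DMSO negative control is set as 100% Ctrl and a control compound as 0% Ctrl. Lower values mean stronger hits.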

In assay [2] the target is Mitogen-activated protein kinase 8 (Homo sapiens) (UniProt P45983). As to the kind of experiment: Inhibition of wild-type human full length JNK1 (M1 to Q384 residues) expressed in mammalian expression system at 1 uM by Kinomescan method. A digest of the protocol:
(§2)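 KINOMEscan competition binding screen at 1 μM compound. Results reported as % of control = (test − positive control)/(DMSO negative control − positive control) × 100, where lower values mean stronger hits.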

Assay [3] deals with Cyclin-dependent kinase 3 (Homo sapiens) (UniProt Q00526). As to the kind of experiment: Inhibition of wild-type human full length CDK3 (M1 to H305 residues) expressed in bacterial expression system at 1 uM by Kinomescan method. Put shortly:
as §2

In assay [4] the target is MAP kinase-activated protein kinase 2 (Homo sapiens) (UniProt P49137). Kind of assay: Inhibition of wild-type human partial length MAPKAPK2 (V48 to D345 residues) expressed in bacterial expression system at 1 uM by Kinomescan method. Put shortly:
as §1

Assay [5] has as its target Mitogen-activated protein kinase kinase kinase 9 (Homo sapiens) (UniProt P80192). Kind of assay: Inhibition of wild-type human partial length MLK1 (V88 to W426 residues) expressed in bacterial expression system at 1 uM by Kinomescan method. Put shortly:
as §1

Assay [6] concerns the target Serine/threonine-protein kinase DCLK1 (Homo sapiens) (UniProt O15075). As to the kind of experiment: Inhibition of wild-type human partial length DCAMKL1 (L270 to A662 residues) expressed in mammalian expression system at 1 uM by Kinomescan method. Put shortly: as §1
For assay [7], the target named is Mitogen-activated protein kinase 14 (Homo sapiens) (UniProt Q16539). As to the kind of experiment: Inhibition of wild-type human full length p38-alpha (M1 to S360 residues) expressed in bacterial expression system at 1 uM by Kinomescan method. A digest of the protocol:
as §2

For assay [8], the target named is MAP kinase-interacting serine/threonine-protein kinase 2 (Homo sapiens) (UniProt Q9HBH9). Kind of assay: Inhibition of wild-type human partial length MKNK2 (G63 to S388 residues) expressed in mammalian expression system at 1 uM by Kinomescan method. A digest of the protocol:
as §1

Assay [9] has as its system Mus musculus. As to the kind of experiment: Antiinflammatory activity in LPS-induced C57BL/6 mouse model of acute lung injury assessed as reduction in IL1beta mRNA level at 10 mg/kg, iv pretreated for 15 mins followed by LPS stimulation and measured after 6 hrs by SYBR green staining-based qRT-PCR analysis. The class given is functional, organism-based. A digest of the protocol: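 Total lung RNA extracted, with DNase I removal of residual DNA. Quantitative PCR with mouse gene primers; each gene normalized to β-actin. C57BL/6 mice given compound iv 15 min before intraperitoneal LPS (20 mg/kg) and killed at 6 h.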
In general terms: In qPCR the cycle at which signal appears reflects the starting amount.

Assay [10] has as its target Receptor tyrosine-protein kinase erbB-4 (Homo sapiens) (UniProt Q15303). As to the kind of experiment: Inhibition of wild-type human partial length ERBB4 (L690 to K994 residues) expressed in bacterial expression system at 1 uM by Kinomescan method. A digest of the protocol: as §1
In assay [11] the target is Tyrosine-protein kinase ZAP-70 (Homo sapiens) (UniProt P43403). As to the kind of experiment: Inhibition of wild-type human partial length ZAP70 (D20 to G299 residues) expressed in mammalian expression system at 1 uM by Kinomescan method. Put shortly:
(§3)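 Single-concentration screen at 1 μM on the KINOMEscan panel (98 kinases), run by the platform provider. Results are given as percent of control: % Ctrl = [(test signal − positive control signal)/(negative control signal − positive control signal)] × 100. DMSO serves as negative control (100% Ctrl) and a control compound as positive control (0% Ctrl). Lower values mean stronger binding hits.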

The target in assay [12] is NUAK family SNF1-like kinase 2 (Homo sapiens) (UniProt Q9H093). As to the kind of experiment: Inhibition of wild-type human partial length SNARK (P22 to A333 residues) expressed in mammalian expression system at 1 uM by Kinomescan method. Put shortly:
as §3

Assay [13] concerns the target Serine/threonine-protein kinase PLK3 (Homo sapiens) (UniProt Q9H4B4). Kind of assay: Inhibition of wild-type human partial length PLK3 (A42 to L334 residues) expressed in mammalian expression system at 1 uM by Kinomescan method. A digest of the protocol: as §1
The target in assay [14] is Serine/threonine-protein kinase RIO2 (Homo sapiens) (UniProt Q9BVS4). As to the kind of experiment: Inhibition of wild-type human partial length RIOK2 (M1 to D313 residues) expressed in mammalian expression system at 1 uM by Kinomescan method. Put shortly:
as §1

Assay [15] deals with Dual specificity tyrosine-phosphorylation-regulated kinase 1B (Homo sapiens) (UniProt Q9Y463). Kind of assay: Inhibition of wild-type human full length DYRK1B (M1 to S629 residues) expressed in bacterial expression system at 1 uM by Kinomescan method. Put shortly: as §2
In assay [16] the test system is Mus musculus. As to the kind of experiment: Antiinflammatory activity in LPS-induced C57BL/6 mouse model of acute lung injury assessed as reduction in TNFalpha level at 5 to 10 mg/kg, iv pretreated for 15 mins followed by LPS stimulation and measured after 6 hrs by ELISA. The class given is functional, organism-based. Put shortly: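 Male C57BL/6 mice (18−22 g; n=8 per group). Compound in 0.1% CMC-Na given by tail vein injection 15 min before intraperitoneal LPS (20 mg/kg); controls received saline. Mice were sacrificed 6 h after LPS, and serum and lung tissue were collected.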
A general note: ELISA stands for enzyme-linked immunosorbent assay.

The target of assay [17] is Mast/stem cell growth factor receptor Kit (Homo sapiens) (UniProt P10721). Kind of assay: Inhibition of wild-type human partial length KIT (I571 to D952 residues) expressed in bacterial expression system at 1 uM by Kinomescan method. A digest of the protocol:
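KINOMEscan competition binding panel (98 kinases) run by the provider, compound screened once at 1 μM. Read-out is percent of control: [(test signal − positive control signal)/(negative control signal − positive control signal)] × 100. DMSO negative control sets 100% Ctrl and a control compound sets 0% Ctrl; lower values mean stronger hits.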

Assay [18] deals with Mitogen-activated protein kinase kinase kinase 4 (Homo sapiens) (UniProt Q9Y6R4). Kind of assay: Inhibition of wild-type human partial length MAP3K4 (G1319 to E1608 residues) expressed in bacterial expression system at 1 uM by Kinomescan method. Put shortly: as §1
Assay [19] addresses Dual specificity mitogen-activated protein kinase kinase 2 (Homo sapiens) (UniProt P36507). Kind of assay: Inhibition of wild-type human full length MEK2 (M1 to V400 residues) expressed in mammalian expression system at 1 uM by Kinomescan method. A digest of the protocol: as §2
Assay [20] deals with Serine/threonine-protein kinase pim-1 (Homo sapiens) (UniProt P11309). As to the kind of experiment: Inhibition of wild-type human partial length PIM1 (A15 to K313 residues) expressed in bacterial expression system at 1 uM by Kinomescan method. A digest of the protocol: as §1
Assay [21] deals with Insulin-like growth factor 1 receptor (Homo sapiens) (UniProt P08069). As to the kind of experiment: Inhibition of wild-type human partial length IGF1R (L972 to D1294 residues) expressed in bacterial expression system at 1 uM by Kinomescan method. A digest of the protocol:
as §1

In assay [22] the test system is Tyrosine-protein kinase ABL1 (Homo sapiens), P00519 [T315I]. As to the kind of experiment: Inhibition of human phosphorylated ABL1 T315I mutant (S229 to K512 residues) expressed in mammalian expression system at 1 uM by Kinomescan method. A digest of the protocol: as §2

Each structure is given as a SMILES string. Activity calls are given as the source filed them. The rule behind the calls is not given here.

Regarding `O=C(Nc1ccc2[nH]nc(-c3ccc4[nH]ccc4c3)c2c1)c1c(Cl)cccc1Cl`, the inhibition entry in assay [1], in assay [2], in [3], in [4], in [5] and in assay [6] was “inactive” in each case. Moreover, the inhibition result in assay [7], in assay [8], in assay [10], in assay [11], in assay [12] and in assay [13] was “inactive” each time. Further, the inhibition result in assay [14], in assay [15], in [17], in assay [18], in [19] and in [20] was “inactive” throughout. Further, the inhibition result in [21] and in assay [22] was “inactive” throughout. Moreover, the result in the assay with Mus musculus [9] and in the assay with Mus musculus [16] was Active.
